RBBP9 inhibitor = inhibitors of human serine hydrolase RBBP9; recombinant RBBP9, FP-Rh probe fluorescence polarization; O75884; AID 1515; inhibition, % at 7.94 µM; hit rate 0.2% among 220,000;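 active = inhibition above the campaign mean of all tested compounds plus 3 SD, cut at about 14% in these data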
Target sequence (O75884 whole entry, looked up): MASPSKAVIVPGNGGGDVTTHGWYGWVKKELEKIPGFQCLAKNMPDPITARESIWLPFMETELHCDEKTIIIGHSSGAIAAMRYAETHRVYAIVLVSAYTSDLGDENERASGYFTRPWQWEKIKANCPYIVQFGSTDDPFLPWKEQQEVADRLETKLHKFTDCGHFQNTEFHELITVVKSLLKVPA
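Controls: DMSO-treated enzyme wells and wells lacking RBBP9 | Material: RBBP9 protein | Technique: Fluorescence polarization | Replication: Single well per compound, no replicates | Buffer or medium: Tris-NaCl-Pluronic buffer, pH 8.0 | Timing: 30 min compound preincubation, 45 min probe labeling, 25 °C | Read-out basis: Percent inhibition from mP, scaled between DMSO and no-protein wells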
SIAE primary = blocks human sialic acid acetylesterase; AID 1053197; Q9HAT2; inhibition, % at 9.66 µM; SIAE FP-Rh probe binding, fluorescence polarization; hit rate 0.69% among 370,000;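 active = inhibition above a cutoff: mean of compounds within the control limits plus 3 SD of those, cut at about 17% in these data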
HTRA1 inh = inhibitors of human serine peptidase HTRA1; Q92743; recombinant HTRA1, FP-rhodamine activity-based probe, fluorescence polarization; inhibition, % at 5.96 µM; hit rate 0.5% among 340,000; AID 504803; in the data active = inhibition above about 36%
mABHD4 FP = ABHD4 (mouse) inhibition, primary FP screen; Q8VD66; purified mABHD4, FP-Rh probe fluorescence polarization; inhibition, % at 8.92 µM; hit rate 0.54% among 370,000; AID 720543;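 active = inhibition exceeding the mean over every tested compound plus 3 SD, cut at about 30% in these data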
Target sequence (Q8VD66 whole entry, looked up): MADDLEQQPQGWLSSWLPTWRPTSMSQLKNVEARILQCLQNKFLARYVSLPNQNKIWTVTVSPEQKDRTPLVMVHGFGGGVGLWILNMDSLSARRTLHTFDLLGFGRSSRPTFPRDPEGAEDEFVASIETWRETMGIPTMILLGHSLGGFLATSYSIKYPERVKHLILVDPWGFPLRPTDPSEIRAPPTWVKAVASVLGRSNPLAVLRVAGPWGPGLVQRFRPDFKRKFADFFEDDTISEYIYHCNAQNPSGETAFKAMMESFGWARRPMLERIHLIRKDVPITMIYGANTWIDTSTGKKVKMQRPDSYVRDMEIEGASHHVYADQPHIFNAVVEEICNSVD
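System: mouse ABHD4 enzyme, wild type / Medium: HEPES pH 7.0, NaCl, Pluronic buffer / Reagent: FP-Rh activity-based fluorescent probe / Control set: S159A mutant high control, sample median low control / Detection: fluorescence polarization with parallel and perpendicular emission, 525/598 nm / Schedule: 45 min + 60 min at 25 °C / Compound dosing: 8.92 µM, single dose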
HTRA1 inh conf = confirmation of human HTRA1 inhibitors; shares compounds with HTRA1 inh; recombinant HTRA1, FP-rhodamine activity-based probe, fluorescence polarization; inhibition, % at 5.96 µM; hit rate 66% among 1,600;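 active = mean inhibition over three repeats above a set limit taken from the earlier primary screen, cut at about 37% in these data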;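 also: inhibitors block probe binding so polarization drops and inhibition rises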
Large screens that a line does not name were inactive (follow-up assays come after a bar, where shown). Shown are actives, neighbours in structure and some others; about 1.4% of the full set was active somewhere.

NC(=O)/C(=N\OC(=O)c1ccco1)c1nc(-c2ccc(Br)cc2)cs1	HTRA1 inh 67 | HTRA1 inh conf 47
O=[N+]([O-])c1ccc(/C=N/N=C/c2ccc([N+](=O)[O-])o2)o1	none
NC1=CC(=O)C(=O)c2ccccc21	none (no result: RBBP9 inhibitor)
Cc1ccc(S(=O)(=O)NC(=O)Nc2ccc(N(C)C)cc2)cc1	HTRA1 inh 44 (no result: RBBP9 inhibitor) | HTRA1 inh conf 45
COc1cc2c(cc1OC)C(=O)C(c1ccc3c(c1)OCO3)CC2 (configuration not stated)	none (no result: RBBP9 inhibitor)
O=C(Nc1ccc2nc(-c3ccco3)c(-c3ccco3)nc2c1)N1CCN(c2ccccn2)CC1	SIAE primary 22, HTRA1 inh 43, mABHD4 FP 30 | HTRA1 inh conf inactive
CCCC(=O)NC(c1ccco1)c1cc(Cl)c2cccnc2c1O (configuration not stated)	HTRA1 inh 47 | HTRA1 inh conf 54
CCC(C)c1ccc(NC(=O)C/C(C)=N/NC(=O)c2cnccn2)cc1 (configuration not stated)	none
COc1cccc2c1NC(C(=O)O)C1CC=CC21 (configuration not stated)	HTRA1 inh 62 (no result: SIAE primary, mABHD4 FP) | HTRA1 inh conf 61
CC(=O)Nc1c(O)nc(SCc2ccccc2C#N)[nH]c1=O	none
Cc1ccc(NC(=O)Cc2ccc3c(c2)OCCO3)cc1S(=O)(=O)N1CCCCC1	none
Cn1c(CCN2CCN(c3ccccn3)CC2)nc2cc(NS(=O)(=O)c3ccc(Cl)cc3)ccc21	none (no result: RBBP9 inhibitor)
O=C(COC(=O)c1nc(Cl)ccc1Cl)Nc1ncc(Cl)cc1Cl	HTRA1 inh 63 (no result: RBBP9 inhibitor) | HTRA1 inh conf inactive
O=C(Nc1cccc(-c2csc(Nc3cccc(C(F)(F)F)c3)n2)c1)c1cc([N+](=O)[O-])cc(C(F)(F)F)c1	none (no result: RBBP9 inhibitor)
CCCC(=O)NC(c1cccs1)c1cc(Cl)c2cccnc2c1O (configuration not stated)	HTRA1 inh 63 | HTRA1 inh conf 56
O=C(N/N=C/c1sc(N2CCOCC2)nc1-c1ccccc1)c1cccc(S(=O)(=O)N2CCOCC2)c1	HTRA1 inh 45 | HTRA1 inh conf 119
Cc1cccc(CCNC(=O)C2CC(O)CN2C(=O)Nc2ccccc2)c1 (configuration not stated)	none (no result: RBBP9 inhibitor)
COc1ccc2oc(=N)c(C(=O)Nc3ccccc3Cl)cc2c1	none (no result: RBBP9 inhibitor)
COc1cc2c(cc1OC)C(=O)C(Br)CC2 (configuration not stated)	HTRA1 inh 42 (no result: RBBP9 inhibitor, SIAE primary, mABHD4 FP) | HTRA1 inh conf inactive
CCNC(=O)C1(C)CCN(C(=O)c2ccc(C(=O)OC)cc2)C1 (configuration not stated)	none (no result: RBBP9 inhibitor, HTRA1 inh)
CCCc1c(-c2ccc(Cl)cc2)ncn1CCc1ccccc1OC	none (no result: RBBP9 inhibitor, HTRA1 inh)
Cc1cc(N=Nc2ccccc2)c(NCC(O)C(O)C(O)CO)cc1C (configuration not stated)	HTRA1 inh 45 | HTRA1 inh conf 39
Brc1csc(/C=N/Nc2nc3ccccc3s2)c1	HTRA1 inh 40 | HTRA1 inh conf inactive
COC[C@@H]1CCCN1c1ccc2c(c1)OCCCN(C1CC1)S2(=O)=O	none (no result: RBBP9 inhibitor, HTRA1 inh)
CCCC(=O)NC(c1ccc2c(c1)OCO2)c1cc(Cl)c2cccnc2c1O (configuration not stated)	HTRA1 inh 62 (no result: SIAE primary, mABHD4 FP) | HTRA1 inh conf 59
C/C(=N\N=C1\NC(=O)CC(C(=O)O)S1)c1ccc(F)cc1 (configuration not stated)	none
CCOC(=O)C1CCCN(C2=C(NS(=O)(=O)c3ccc(Br)cc3)C(=O)c3ccccc3C2=O)C1 (configuration not stated)	HTRA1 inh 46 (no result: RBBP9 inhibitor) | HTRA1 inh conf 62
O=C1C=C(O)c2[nH]c(=O)ccc2C1=O	HTRA1 inh 47 (no result: RBBP9 inhibitor) | HTRA1 inh conf inactive
CC(=O)c1ccccc1C(=O)N1CCCC(CNC(=O)c2ccc(F)cc2)C1 (configuration not stated)	none (no result: RBBP9 inhibitor)
CCc1ccc(C(=O)/C=C2\Sc3ccccc3NC2=O)cc1	HTRA1 inh 59 | HTRA1 inh conf 93
COc1ccc(S(=O)(=O)/N=C2\C=C(Nc3ccc(O)cc3)C(=O)c3ccccc32)cc1	SIAE primary 40, HTRA1 inh 84, mABHD4 FP 75 (no result: RBBP9 inhibitor) | HTRA1 inh conf active
Cc1ccccc1N1CCN(S(=O)(=O)Cc2ccccc2)CC1	none (no result: RBBP9 inhibitor, SIAE primary, mABHD4 FP)
O=C(N/N=C/c1c[nH]c2ccccc12)c1ccc(O)c(O)c1	HTRA1 inh 53 (no result: RBBP9 inhibitor) | HTRA1 inh conf 82
CCCOc1ccc(N)cc1N	HTRA1 inh 56 | HTRA1 inh conf inactive
O=C(COC(=O)c1ccc2ncsc2c1)NC(=O)NCc1ccccc1	HTRA1 inh 39 | HTRA1 inh conf inactive

Screens: PubChem, The Scripps Research Institute Molecular Screening Center
